The source of these data is ChEMBL document CHEMBL1212855, “1-Azaaurones derived from the naturally occurring aurones as potential antimalarial drugs” (Bioorg Med Chem, 2010).

Molecules are shown by their SMILES. In brackets after ≈: the same amount, converted by molar mass.

Data set [1] deals with Plasmodium falciparum. Description: Antiplasmodial activity against Plasmodium falciparum FcB1/columbia infected in human erythrocytes. Format: functional, organism-based. Summed up:
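Blood stages cultured in human erythrocytes in RPMI 1640 with 5% human serum (Trager–Jensen, modified). Cultures were synchronized every 48 h by 5% D-sorbitol lysis. IC50 is the concentration giving 50% inhibition of parasite growth, with chloroquine as the control drug.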

For data set [2], the system named is Plasmodium vinckei petteri. Briefly: Antimalarial activity against Plasmodium vinckei petteri infected in CD mice (Mus musculus) assessed as inhibition of parasitaemia dosed daily for 4 days measured on day 5. Format: functional. Summed up: (§1)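 Four-day suppressive test: female CD mice (mean body weight 20 2 g) infected with 10⁶ P. vinckei petteri-infected red blood cells in RPMI on day 0. Groups of five treated intraperitoneally days 0–3 at 1, 10 or 20 mg/kg/day. Controls received RPMI alone or chloroquine (1 and 10 mg/kg). Giemsa-stained tail-blood smears, at least 5000 erythrocytes counted. Inhibition % = (control − treated parasitaemia)/control × 100.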

In data set [3] the test system is Plasmodium vinckei petteri. Briefly: Antimalarial activity against Plasmodium vinckei petteri infected in CD mice (Mus musculus) assessed as inhibition of parasitaemia at 20 mg/kg, intraperitoneal daily for 4 days measured on day 5. Format: functional. The note with it: ip. An outline of the steps: as §1
Data set [4] relates to Plasmodium vinckei petteri. Briefly: Antimalarial activity against Plasmodium vinckei petteri infected in CD mice (Mus musculus) assessed as inhibition of parasitaemia at 1 mg/kg, intraperitoneal daily for 4 days measured on day 5. Format: functional. The conditions noted are these: ip. Summed up: as §1
In data set [5] the test system is Plasmodium vinckei petteri. Description: Antimalarial activity against Plasmodium vinckei petteri infected in CD mice (Mus musculus) assessed as inhibition of parasitaemia at 10 mg/kg, intraperitoneal daily for 4 days measured on day 5. In kind it is functional. The note with it: ip. Summed up: as §1
For data set [6], the system named is Mus musculus. Briefly: Toxicity against CD mouse at 20 mg/kg, ip qd for 4 days. Format: organism-based. Set-up: dose 20 mg/kg, route intraperitoneal. The conditions noted are these: in vivo, 96 h.

A word on the IC50: it is the concentration at which inhibition is half-maximal. Low values mean inhibition by little substance, high ones a need for much substance. In general, inhibition in vivo refers to how much of the control response was suppressed.

`COc1cc(OC)c2c(c1)O/C(=C\c1ccc(F)cc1)C2=O`: the IC50 in data set [1] was determined as 86.7 µM.

In data set [1], `Cc1ccc(/C=C2\Oc3cc(O)cc(O)c3C2=O)cc1` returned an IC50 of 63.4 µM.

Compound `COc1cc2c(c(OC)c1)C(=O)/C(=C/c1cc(C)c(C)cc1C)N2` returned an IC50 in data set [1] of 5.6 µM.

The compound `CCc1ccccc1/C=C1\Oc2cc(OC)cc(OC)c2C1=O` came in with an IC50 in data set [1] of 21 µM.

`COc1cc(OC)c2c(c1)O/C(=C\c1ccc(C(C)(C)C)cc1)C2=O` yielded an IC50 in data set [1] of 13.3 µM.

The compound `CCCCc1ccc(/C=C2\Oc3cc(OC)cc(OC)c3C2=O)cc1` gave an IC50 in data set [1] of 11.8 µM.

`COc1cc(OC)c2c(c1)O/C(=C\c1ccc(Br)cc1)C2=O`: the concentration for half-maximal inhibition (IC50) in data set [1] turned out to be 49.8 µM.

`COc1cc(OC)c2c(c1)O/C(=C\c1ccc(-c3ccccc3)cc1)C2=O`: the IC50 in data set [1] stood at 234 µM.

The compound `COc1cc(OC)c2c(c1)O/C(=C\c1ccc(-c3ccncc3)cc1)C2=O` showed an IC50 in data set [1] of 85 µM.

Turning to `COc1cc2c(c(OC)c1)C(=O)/C(=C/c1ccc(Br)cc1)N2`, the IC50 in data set [1] turned out to be 49.8 µM.

Compound `COc1cc2c(c(OC)c1)C(=O)/C(=C/c1ccccc1Cl)N2` displayed an IC50 in data set [1] of 9.9 µM.

In data set [1], `COc1cc2c(c(OC)c1)C(=O)/C(=C/c1cc(Cl)ccc1Cl)N2` displayed an IC50 of 8.4 µM.

For the compound `CCc1ccccc1/C=C1\Nc2cc(OC)cc(OC)c2C1=O`, it took 12.8 µM to reach half-maximal inhibition in data set [1] (IC50).

`COc1cc2c(c(OC)c1)C(=O)/C(=C/c1c(C)cccc1C)N2` came in with an IC50 in data set [1] of 9.1 µM.

`COc1cc2c(c(OC)c1)C(=O)/C(=C/c1ccc(C)cc1C)N2` gave an IC50 in data set [1] of 3.6 µM.

`COc1cc2c(c(OC)c1)C(=O)/C(=C/c1c(C)c(C)cc(C)c1C)N2` showed an IC50 in data set [1] of 8.9 µM.

Consider `COc1cc2c(c(OC)c1)C(=O)/C(=C/c1ccc(C(C)C)cc1)N2`, for which the IC50 in data set [1] turned out to be 4.4 µM.

For `COc1cc2c(c(OC)c1)C(=O)/C(=C/c1ccc(C(C)(C)C)cc1)N2`, the midpoint of inhibition in data set [1], the IC50, lay at 7.2 µM.

`CCCCc1ccc(/C=C2\Nc3cc(OC)cc(OC)c3C2=O)cc1` displayed an IC50 in data set [1] of 4.1 µM.

As for `C#Cc1ccc(/C=C2\Nc3cc(OC)cc(OC)c3C2=O)cc1`, the midpoint of inhibition in data set [1], the IC50, lay at 13.4 µM.

The compound `COc1ccc(/C=C2\Nc3cc(OC)cc(OC)c3C2=O)c(OC)c1` displayed an IC50 in data set [1] of 5 µM.

As to `COc1cc(OC)c(/C=C2\Nc3cc(OC)cc(OC)c3C2=O)c(OC)c1`, in data set [1], the concentration for half-maximal inhibition (IC50) turned out to be 1.9 µM.

As for `COc1cc2c(c(OC)c1)C(=O)/C(=C/c1cc(OC)c(OC)c(OC)c1)N2`, inhibition in data set [1] was half-maximal at 1.9 µM (IC50).

As to `COc1cc2c(c(OC)c1)C(=O)/C(=C/c1ccc(SC)cc1)N2`, it took 6.7 µM to reach half-maximal inhibition in data set [1] (IC50).

`COc1cc2c(c(OC)c1)C(=O)/C(=C/c1ccc(N3CCOCC3)cc1)N2` came in with an IC50 in data set [1] of 8.9 µM.

As for `COc1cc2c(c(OC)c1)C(=O)/C(=C/c1ccc(N(C)C)cc1)N2`, in data set [1], the IC50 was determined as 3.7 µM.

On to `CCc1ccc(/C=C2\Oc3cc(O)ccc3C2=O)cc1`, for which the IC50 in data set [1] turned out to be 28 µM.

Consider `CCc1ccc(/C=C2\Nc3cc(OC)cc(OC)c3C2=O)cc1`, for which the IC50 in data set [1] is 1 µM. The ED50 in data set [2] was more than 20 mg/kg. The inhibition in vivo at 20 mg/kg in data set [3] was 0%. Further, in data set [4], the inhibition in vivo at 1 mg/kg amounted to 3%. For the same compound, the inhibition in vivo at 10 mg/kg in data set [5] was 17%. For the same compound, the Activity result in data set [6] is “Non-toxic”.

For the compound `COc1cc2c(c(OC)c1)C(=O)/C(=C/c1ccc(Cl)cc1)N2`, inhibition in data set [1] was half-maximal at 17 µM (IC50).

`COc1cc2c(c(OC)c1)C(=O)/C(=C/c1c(F)cccc1Cl)N2`: in data set [1], the half-maximal inhibitory concentration (IC50) came to 9 µM.

In turn, `COc1cc(OC)c2c(c1)O/C(=C\c1ccccc1)C2=O` came in with an IC50 in data set [1] of 60.3 µM.

Turning to `CCc1ccccc1/C=C1\Oc2cc(O)cc(O)c2C1=O`, in data set [1], 114 µM corresponded to half-maximal inhibition (IC50).

Compound `O=C1/C(=C/c2ccccc2)Oc2cc(O)cc(O)c21` yielded an IC50 in data set [1] of 94.5 µM.

`O=C1/C(=C/c2ccc(O)cc2)Oc2cc(O)ccc21` showed an IC50 in data set [1] of 130 µM.

Compound `COc1ccc(/C=C2\Oc3cc(OC)cc(OC)c3C2=O)cc1` [4,4',6-TRIMETHOXY-AURONE] displayed an IC50 in data set [1] of 11 µM.

For `CCN(CC)CCCC(C)Nc1ccnc2cc(Cl)ccc12` (stereo not drawn) [CHLOROQUINE], in data set [2], the ED50 was found to be 5000 µg/mL (≈ 15.6 mM). For the same compound, the inhibition in vivo at 1 mg/kg in data set [4] turned out to be 0%. Moreover, in data set [5], the inhibition in vivo at 10 mg/kg is 100%.
